Screening data as filed in PubChem.
A selection: hits, their analogues and other compounds. The true share with any hit is near 11%.
Diaph inh CS: inhibits diaphorase or chemically oxidizes, flagging diaphorase assay artifacts; diaphorase resazurin-to-resorufin fluorescence, NADH, 16 min; bacterial (C. kluyveri) enzyme, not human; inhibition, % at 20 µM; 190,000 compounds, 0.69% hits;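 active = primary screen inhibition at 20 µM above a set limit, cut at about 50% in these data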;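 also: plate controls were DMSO with full reaction for no effect and wells lacking NADH for full effect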
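Benchmarks: positive control wells lacking NADH, neutral wells with DMSO only. System: bacterial diaphorase enzyme (C. kluyveri). Input: 0.14 U/mL diaphorase, enzyme working solution. Detection: resorufin fluorescence, excitation 544 nm, emission 590 nm. Times: 16-min room-temperature incubation before reading.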
WT yeast gro inh: growth inhibition of WT yeast, mitochondrial fusion screen; AID 1362; mitochondrial fusion phenotypic screen, WT strain; 190,000 compounds, 2.1% hits; inhibition, % at 10 µM; in the data active = inhibition above about 58%; tested in S. cerevisiae
G6PDH counter: L. mesenteroides G6PDH inhibition counter-screen | Purified L. mesenteroides G6PDH, diaphorase/resazurin coupled fluorescence, 45 min | 200,000 compounds, 0.12% hits | inhibition, % at 5 µM
Lmaj promast: Leishmania major promastigote growth inhibition | inhibition, % at 10 µM | Leishmania major promastigotes, resazurin fluorescence viability | 200,000 compounds, 9% hits;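 also: promastigotes grown with compound for 44 hours at 28 °C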
Diaph act CS: counter-screen for diaphorase-based assays: diaphorase activators and chemical reducers; activation factor at 20 µM; 190,000 compounds, 0.005% hits; Diaphorase/resazurin coupled assay, resorufin fluorescence, 16 min; active compounds read high; 1 = vehicle wells, 0 = NADH-free wells;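 active = diaphorase activity raised at least twofold by the compound at 20 µM; inactive = activation factor below 2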
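Assay system: Purified diaphorase enzyme from Clostridium kluyveri | Amount: Enzyme 0.07 U/mL final | Dosing: Compound 20 µM once, DMSO 1% | Timing: 16 min reaction at room temperature | Detection: Fluorescence, excitation 544 nm and emission 590 nm | Evaluation: Higher resorufin formation from activation or reduction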
* marks the source's active call; other numbers are inactive results; . = no result given. Rule as the data show it, unless noted: active = inhibition above about 50%; inactive = the rest.

SMILES	Diaph inh CS	WT yeast gro inh	G6PDH counter	Lmaj promast	Diaph act CS
CC1(C)CC(=O)C2=C(C1)N(c1ccc(F)cc1)C(=O)C2(O)C(F)(F)F (centres undefined)	-12	84*	6	-7	1.1
O=C(N[C@@H](Cc1ccccc1)C(=O)OCC(=O)N1CCOCC1)c1cccs1	-4	-24	22	-2	1
Cc1noc(C)c1COc1cccc(C(=O)N2CCc3ccccc32)c1	2	18	-4	19	1
O=C(COc1cccc(Cl)c1)Nc1ccc2c(c1)CCC2	4	54	9	56*	1
COc1ccc(-c2csc(NC(=O)CSc3nc(C)cs3)n2)cc1	.	-18	.	1	.
CCOc1ccccc1C(=O)Nc1ccccc1-c1ccccc1	13	75*	-8	73*	0.9
CC(C)=CCCC(C)CN1CCC(N2CCC(C(=O)NC(C)C)CC2)CC1 (centres undefined)	9	-6	8	83*	0.9
O=C(Nc1ccccc1F)Nc1cc(S(=O)(=O)N2CCOCC2)ccc1N1CCCC1	9	-14	9	5	0.9
S=C(NCCc1ccccc1)NC1CC2CCC(C1)N2Cc1ccccc1 (centres undefined)	18	14	8	94*	0.8
Nc1nc(SCC(=O)Nc2ccc(Cl)cc2)[nH]c(=O)c1-c1ccccc1	6	-3	4	-4	0.9
C=CCN=C(NC#N)SCC(=O)c1cccc(OC)c1	18	-7	-7	35	0.8
Cc1ccc(C)c(N(CC(=O)NN=C2CCN(C)CC2)S(=O)(=O)c2ccccc2)c1	0	4	-12	68*	1
O=Cc1cn(-c2ccccc2)nc1-c1ccncc1	7	-5	-3	14	0.9
O=C(COC(=O)c1ccc(Br)cc1)Nc1ccccc1Br	-2	-1	7	-4	1
CSc1nc(Cl)c(Cc2ccc(OC(C)C)cc2)c(N(C)C)n1	11	63*	-19	7	0.9
c1ccc2c(c1)N1CCCN=C1N2CCN1CCCCC1	-2	2	4	-3	1
COc1cc(/C=C/C(=O)O)cc(S(=O)(=O)Nc2ccccc2Cl)c1OC	12	-9	-5	0	0.9
CCN(CC)CC#CCC(O)(c1ccccc1)C1CCCC1 (centres undefined)	10	-13	15	73*	0.9
O=C(NCc1cccnc1)c1cccc(NC(=O)c2ccco2)c1	5	2	1	77*	0.9
c1ccc(NCc2nc3ccccc3n2CCOc2ccccc2)cc1	13	77*	-33	13	0.9
COc1ccc(C(C)(C)C)cc1NC(=O)c1ccc2c(c1)SC1=NS(=O)(=O)CCN12	-2	-13	3	3	1
C#CCOc1ccc(/C=N/NC(=O)c2cccnc2)cc1OCC	-6	12	-6	-6	1.1
Cc1cc(C(=O)NCC(=O)OCC(=O)N(C(C)C)C(C)C)ccc1[N+](=O)[O-]	6	8	-1	-2	0.9
CCCOC(=O)c1ccc(-c2c(C)noc2-c2ccc(OC)cc2O)o1	22	33	-19	56*	0.8
N#C/C(=C\c1cc(Cl)ccc1O)C(=O)NC1CCCCC1	4	1	5	9	1
SMILES	Diaph inh CS	WT yeast gro inh	G6PDH counter	Lmaj promast	Diaph act CS
O=C(CSc1nnnn1-c1cccc2ccccc12)NC(C(=O)O)(c1ccccc1)c1ccccc1	26	8	10	-3	0.7
O=C(CSc1nc2ccccc2s1)Nc1cc(C(=O)O)cc(C(=O)O)c1	62*	-17	7	-4	0.4
Cc1ccc(C)c(NS(=O)(=O)c2cc(C(=O)NCCSC3CCCCC3)ccc2C)c1	23	34	12	97*	0.8
Cc1ccc(Cl)cc1Nc1nc(-c2sc(NC(=O)C(C)(C)C)nc2C)cs1	18	3	4	97*	0.8
COc1ccc(N2CCN(C(=O)c3c(C)nn(-c4ccccc4)c3C)CC2)cc1	8	-7	7	50*	0.9
CCOc1cc(/C=N/O)ccc1OS(=O)(=O)c1ccc(C)cc1	18	-27	8	10	0.8
CC1CCCCC12NC(=O)N(CC(=O)Nc1ccc(N3CCOCC3)cc1)C2=O (centres undefined)	6	1	-5	4	0.9
Cc1ccc(-n2c(=O)c3sccc3n(CC(=O)NCc3ccco3)c2=O)cc1	8	-11	-11	0	0.9
CC1(C)CC(=O)C(=Cc2cn(CCC#N)nc2-c2ccc(Cl)cc2)C(=O)C1	15	11	0	0	0.9
C=CCn1c(SCC(=O)c2[nH]c(C)c(C(=O)OCC)c2C)nc2scc(-c3ccc(OC)cc3)c2c1=O	1	-11	-3	-3	1
Cc1ccc(C)c(Cn2c(C(=O)OC(C)C)cc3c2ccn3C)c1	17	0	11	95*	0.8
CCn1c(NC(=O)c2ccc(F)cc2)c2ccccc2nc1=O	20	58*	-19	3	0.8
CCOC(=O)C1CCN(S(=O)(=O)Cc2ccc(Cl)cc2)CC1	6	9	14	-6	0.9
COc1cc(OC)c(NC(=S)NCc2ccc(F)cc2)cc1Cl	22	13	-1	12	0.8
Cc1ccc(NC(=O)CCCSc2ccccc2)cc1S(=O)(=O)N1CCOCC1	12	5	2	46	0.9
Oc1c(CN2CCOCC2)ccc2ccccc12	41	-13	60*	-9	0.6
O=C(CN(c1ccc2c(c1)OCCO2)S(=O)(=O)c1ccccc1)NCc1ccc(Cl)cc1	26	14	2	98*	0.7
CC(=O)Nc1ccc(S(=O)(=O)NC2=C(N3CCN(Cc4ccccc4)CC3)C(=O)c3ccccc3C2=O)cc1	21	19	37	99*	0.8
O=C(c1cc(N2C(=O)C3C4CCC(C4)C3C2=O)ccc1Cl)N1CCN(c2ccc(F)cc2)CC1 (centres undefined)	5	3	8	75*	1
COc1ccc(N(CC(=O)Nc2ccccc2C(=O)O)S(=O)(=O)c2ccc(C)c([N+](=O)[O-])c2)cc1	23	-14	10	0	0.8
CC(NC(=O)/C=C/c1ccco1)c1nc2ccccc2n1Cc1cccc(Cl)c1 (centres undefined)	9	4	-10	28	0.9
O=C(Nc1nnc(COc2ccc(Cl)cc2)s1)c1ccc([N+](=O)[O-])cc1	-3	36	4	-5	1
COc1ccc(-c2nc3n(c(=O)c2C#N)CCCS3)cc1	-10	75*	8	-15	1.1
N=c1c2c(n(Cc3ccc(Br)cc3)c3c1CCC3)CCCC2	7	58*	2	100*	0.9
